Experimental data as given in ChEMBL document CHEMBL1147385, “Kinase inhibitors from Polygonum cuspidatum” (J Nat Prod, 1993).
Converted amounts (≈) assume the structure as drawn.

What was measured:
[1] = Inhibition of bovine thymus p56LCK; parameters: species or system Bos taurus
In short: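 Partially purified p56lck from bovine thymus (through butyl-agarose step). Compounds were dissolved in DMSO, with 8% DMSO present in all assays. Emodin served as reference compound.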

Protein kinase C (PKC) = assay: Inhibition of rat brain PKC
In short: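 Rat brain PKC, partially purified and mainly alpha/beta isoforms, acting on lysine-rich histone (30 μg). Partial activation by phosphatidylserine 8 μg/ml plus TPA 3 nM, no calcium, EGTA present, 20 mM Tris-Cl pH 7.4. Run 10 min at 30°, duplicates. Samples spotted on P81 paper, Cerenkov counted, no-enzyme blanks subtracted. IC50 from logarithmic interpolation over ten-fold dilutions, 0.16–160 μg/ml.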

Row | IC50 [1] | IC50 (Protein kinase C (PKC)) | Structure (SMILES)
1 | > 8 ×10² ug/ml | 6 µg/mL (≈ 15.4 µM) | OC[C@H]1O[C@@H](Oc2ccc(/C=C\c3cc(O)cc(O)c3)cc2)[C@H](O)[C@@H](O)[C@@H]1O
2 | – | 30 µg/mL (≈ 73.6 µM) | CN1CCN(CCCN2c3ccccc3Sc3ccc(C(F)(F)F)cc32)CC1 [TRIFLUOPERAZINE]
3 | 5 ×10¹ ug/ml | 3 ×10¹ ug/ml | Oc1ccc(/C=C\c2cc(O)cc(O)c2)cc1 [CIS-RESVERATROL]
4 | 6 ×10¹ ug/ml | 4 ×10¹ ug/ml | Oc1ccc(/C=C/c2cc(O)cc(O)c2)cc1 [RESVERATROL]
5 | 2 ×10² ug/ml | 3 µg/mL (≈ 7.68 µM) | OC[C@H]1O[C@@H](Oc2ccc(/C=C/c3cc(O)cc(O)c3)cc2)[C@H](O)[C@@H](O)[C@@H]1O [GOB C]
6 | 10 µg/mL (≈ 37 µM) | – | Cc1cc(O)c2c(c1)C(=O)c1cc(O)cc(O)c1C2=O [EMODIN]
7 | 5 ×10² ug/ml | 2 ×10² ug/ml | OC[C@H]1O[C@@H](Oc2cc(O)cc(/C=C\c3ccc(O)cc3)c2)[C@H](O)[C@@H](O)[C@@H]1O [Z-PICEID]
8 | 2 ×10² ug/ml | 2 ×10² ug/ml | OC[C@H]1O[C@@H](Oc2cc(O)cc(/C=C/c3ccc(O)cc3)c2)[C@H](O)[C@@H](O)[C@@H]1O [PICEID]
